Screens from PubChem.
This is a sample that favours compounds with a hit; in the whole collection about 2.5% have one here.
ABHD5-PLIN5 inh: ABHD5-PLIN5 protein interaction inhibition | Q00G26+Q8WTS1 | Split G. princeps luciferase complementation, luminescence, 4 h | inhibition, % at 4 µM | 0.78% of 360,000 active | AID 602281;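 active = inhibition above the mean inhibition across every tested compound plus 3 SD, cut at about 22% in these data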
SENP1 inh: inhibitors of human SENP1 SUMO protease catalytic domain | 0.21% of 360,000 active | recombinant SENP1 catalytic domain, CyPet-SUMO1-YPet FRET cleavage | Q9P0U3 | inhibition, % at 10 µM;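 active = inhibition at least 30% at 10 µM, raw YFP signal under a set limit, fluorescence ratio 0.5 to 1.5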
Target sequence (Q9P0U3 419-644 limits assumed): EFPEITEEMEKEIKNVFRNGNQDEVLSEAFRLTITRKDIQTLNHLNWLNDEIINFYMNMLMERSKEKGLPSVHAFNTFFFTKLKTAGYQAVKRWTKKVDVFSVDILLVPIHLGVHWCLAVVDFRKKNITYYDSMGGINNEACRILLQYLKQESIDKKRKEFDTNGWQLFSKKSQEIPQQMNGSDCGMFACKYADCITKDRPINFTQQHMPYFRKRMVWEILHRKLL
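Compound: 10 µM single point, 0.5% DMSO; Test system: hSENP1 catalytic domain, recombinant; Timing: 50 min reaction at room temperature; Technique: FRET, CFP and YFP emission; Control set: no-enzyme wells low, DMSO-plus-enzyme wells high control.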
B2AR ag: human beta-2 adrenergic receptor agonism by FAP; Am2.2-beta2AR cells, FAP receptor internalization, flow cytometry; 0.43% of 340,000 active; response, % (no concentration beside the values);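 active = response above a set limit, near 3 SD of response in nonfluorescent compounds, cut at about 42% in these data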
Target sequence (P07550 whole entry, looked up): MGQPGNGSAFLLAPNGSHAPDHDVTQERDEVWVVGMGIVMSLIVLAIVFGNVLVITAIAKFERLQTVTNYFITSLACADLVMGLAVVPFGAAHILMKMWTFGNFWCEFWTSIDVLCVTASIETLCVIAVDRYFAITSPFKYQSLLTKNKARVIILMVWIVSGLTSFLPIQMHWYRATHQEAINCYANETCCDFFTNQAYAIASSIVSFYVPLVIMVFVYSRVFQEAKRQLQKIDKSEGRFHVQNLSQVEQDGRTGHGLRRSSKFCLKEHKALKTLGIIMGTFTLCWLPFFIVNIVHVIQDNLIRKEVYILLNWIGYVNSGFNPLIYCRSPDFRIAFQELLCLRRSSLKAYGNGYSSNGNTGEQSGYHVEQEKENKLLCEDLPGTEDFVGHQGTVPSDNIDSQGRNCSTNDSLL
GRK2 aptamer HTS: inhibitors of human GRK2 displacing RNA aptamer; inhibition of aptamer binding, % at 10 µM; P25098; bead flow cytometry, FAM-aptamer displacement from GRK2; 0.59% of 330,000 active;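 active = inhibition of aptamer binding above 40%, roughly 3 SD of noise, on plates passing a quality check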;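 note: median bead fluorescence of bound FAM aptamer so fluorescent compounds give negative values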
NadD inh: inhibitors of Staphylococcus aureus NadD | AID 602399 | purified NadD enzyme, colorimetric absorbance read-out | inhibition, % at 20 µM | 0.78% of 360,000 active; in the data active = inhibition above about 26%
GRK2 inh confirm: human GRK2 inhibition confirmation, cherry pick 1; shares compounds with GRK2 aptamer HTS; bead-bound GRK2, FAM-aptamer displacement, flow cytometry; aptamer displacement, % at 10 µM; 4% of 2,000 active;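 active = aptamer displacement above 40%, near three times the noise of non-fluorescent compounds, on plates passing quality checks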;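 note: negative values mostly reflect intrinsic compound fluorescence rather than true enhancement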
Aptamer quench SP: counter-screen for GRK2 aptamer inhibitors: fluorescent aptamer quenchers. shares compounds with GRK2 aptamer HTS. Carboxyfluorescein RNA aptamer on beads, flow cytometry quenching; stronger effect = lower value. fluorescence response (% of DMSO), % at 10 µM. 2,000 tested, under 10 active;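 active = compounds that quench the bead-bound fluorescent RNA probe, cutting fluorescence to under half of the solvent control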;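 note: counterscreen run without GRK2 so only probe quenching by compound is measured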
GRK2 CP2: confirmation of human GRK2 inhibitors binding RNA aptamer site. shares compounds with GRK2 aptamer HTS. bead-bound GRK2, FAM-aptamer displacement, flow cytometry. inhibition of aptamer binding, % at 10 µM. 360 tested, under 10 active;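 active = inhibition of aptamer binding above 40%, about triple the noise seen with nonglowing compounds, on plates passing quality control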;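 note: negative values mostly come from compounds that fluoresce themselves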
FAM quench SP: counter-screen for GRK2 binding hits: quenchers of fluorescent RNA aptamer | 360 tested, under 10 active | AID 588494 | fluorescence response vs DMSO, % at 10 µM | shares compounds with GRK2 aptamer HTS | carboxyfluorescein RNA aptamer beads, flow cytometry quenching; stronger effect = lower value;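 active = response vs DMSO under 50%, meaning signal dropped by over half, treated as fluorescence quencher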;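 note: labelled aptamer on streptavidin beads without GRK2 as a quench counter-screen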
Each line names hits and unclear results; the compound was inactive in the other large screens (follow-up assays come after a bar, where shown).

CC(C)NC(=O)CN1C(=O)CSc2ccc(S(=O)(=O)N3CCCC3)cc21	none
CCOc1cc(/C=N/NC(=O)c2ccc(CN3CCOCC3)cc2)ccc1OC	none
C#CCOCCOCCOCCNc1nc(N2CCOCC2)nc(N2CCN(C(=O)[C@H](CO)n3cc([C@@H](N)C(C)C)nn3)CC2)n1	GRK2 aptamer HTS 74 | GRK2 CP2 inactive | FAM quench SP inactive
O=C(NCc1cccs1)c1cc(-c2ccc(O)cc2)on1	GRK2 aptamer HTS 79 | GRK2 inh confirm inactive | Aptamer quench SP inactive
O=C(NCc1ccc(F)cc1)C1CCCN(S(=O)(=O)c2ccc(-n3cnnn3)cc2)C1 (centres undefined)	none | GRK2 inh confirm inactive | Aptamer quench SP inactive
COc1ccc(C(=O)N/N=C/c2ccc(OC)c(COc3ccccc3)c2)cc1	none
O=C(O)CCn1c(-c2ccccn2)nc2ccccc21	none | GRK2 inh confirm inactive | Aptamer quench SP inactive
CCOc1ccc(C(C)NC(=O)Cc2ccccc2F)cc1OCC (centres undefined)	GRK2 aptamer HTS 68 | GRK2 inh confirm inactive | Aptamer quench SP inactive
CC(=O)Nc1cccc(NC(=O)C(=O)c2cn(CC(=O)N3CCCCC3)c3ccccc23)c1	none
Cc1oc(-c2ccccc2)cc1C(=O)Nc1ccc2ccccc2c1	GRK2 aptamer HTS 98.0 | GRK2 inh confirm inactive | Aptamer quench SP inactive
Cc1cc(=O)oc2cc(OCC(=O)N/N=C/c3cc([N+](=O)[O-])ccc3O)ccc12	GRK2 aptamer HTS 75 | GRK2 inh confirm inactive | Aptamer quench SP inactive
Cc1cccc(C(=O)N2CCN(c3ccc(C(F)(F)F)cn3)CC2)c1C	none | GRK2 inh confirm inactive | Aptamer quench SP inactive
O=C(O)c1ccc(CP(=O)(c2ccccc2)c2ccccc2)cc1	none
C=C(C)CCOC(=O)C(CC(=O)O)NCc1ccco1 (centres undefined)	GRK2 aptamer HTS 43 | GRK2 inh confirm inactive | Aptamer quench SP inactive
CC(=O)Nc1cccc(-n2nnc(SCC(=O)Nc3ccc(F)c(Cl)c3)n2)c1	GRK2 aptamer HTS 86.0 | GRK2 inh confirm inactive | Aptamer quench SP inactive
CCOc1ccc(-c2nnn(CC(=O)Nc3ccccc3OC)n2)cc1OCC	none
CC(=O)c1cccc(NC(=O)c2c(C)nn(-c3ccccc3)c2Cl)c1	none | GRK2 inh confirm inactive | Aptamer quench SP inactive
CC(Oc1ccc([N+](=O)[O-])cc1Cl)C(=O)Nc1ccc(C(N)=O)cc1 (centres undefined)	GRK2 aptamer HTS 95 | GRK2 inh confirm inactive | Aptamer quench SP inactive
CC(C)NC(=O)C(=O)NC1CCCCCC1	GRK2 aptamer HTS 54 | GRK2 inh confirm inactive | Aptamer quench SP inactive
CC(C)Cn1c(CN(C)Cc2ccccc2)nc2c1c(=O)n(C)c(=O)n2C	GRK2 aptamer HTS 76 | GRK2 inh confirm inactive | Aptamer quench SP inactive
Cn1c(=O)c(C(=O)COC(=O)c2cc(-c3ccco3)nc3ccccc23)c(N)n(Cc2ccccc2)c1=O	none (no result: ABHD5-PLIN5 inh, SENP1 inh, B2AR ag, NadD inh)
COc1ccc(CCNCc2ccc(OCc3ccccc3)cc2)cc1	GRK2 aptamer HTS 58 | GRK2 inh confirm inactive | Aptamer quench SP inactive
C/C=C(/C)C(=O)OC1c2c(ccc3ccc(=O)oc23)OC(C)(C)C1OC(=O)/C(C)=C\C (centres undefined)	GRK2 aptamer HTS 70.0 | GRK2 inh confirm inactive | Aptamer quench SP inactive
Nc1c(O)cccc1C(=O)O	none
CN=c1scc(-c2cccs2)n1/N=C/c1ccccc1O	none
Cc1ccc(C)c(OCC(=O)N(C)CC(=O)Nc2ccc(Cl)c(C(F)(F)F)c2)c1	GRK2 aptamer HTS 79.0 | GRK2 inh confirm inactive | Aptamer quench SP inactive
O=C(O)c1c2c(nc3ccc(F)cc13)CCC2	GRK2 aptamer HTS 72 | GRK2 inh confirm inactive | Aptamer quench SP inactive
COc1ccc(CNC(=O)C[C@H]2C[C@H](C(=O)N3CCCCC3)[C@@]3(C)c4[nH]c5cc(-c6ccco6)ccc5c4CCN3C2=O)cc1OC	none
O=C(CSc1nc2ccc([N+](=O)[O-])cc2s1)NCC1CCCO1 (centres undefined)	GRK2 aptamer HTS 90 | GRK2 inh confirm inactive | Aptamer quench SP inactive
COc1ccc(Cn2c3ccc(OC)cc3c3nc4ccccc4nc32)cc1	none
Cc1nc2ccccc2c(=O)n1/N=C/c1ccncc1	GRK2 aptamer HTS 83 | GRK2 inh confirm inactive | Aptamer quench SP inactive
O=C(Cc1ccc(-n2cccc2)cc1)NC1CCCCC1	GRK2 aptamer HTS 45 | GRK2 inh confirm inactive | Aptamer quench SP inactive
CCOc1ccc(NC(=O)C2CC(=O)OC2c2ccccc2)cc1 (centres undefined)	GRK2 aptamer HTS 82 | GRK2 inh confirm inactive | Aptamer quench SP inactive
CC(=O)Nc1ccc2nc3c(=O)n(C)c(=O)n(C)c3nc2c1	GRK2 aptamer HTS 42 | GRK2 inh confirm inactive | Aptamer quench SP inactive
CC(NC(=O)CSc1ccc(S(=O)(=O)N2CCOCC2)cn1)c1ccc(Cl)cc1Cl (centres undefined)	none (no result: GRK2 aptamer HTS)
O=c1sc2ccccc2n1Cc1ccccc1	GRK2 aptamer HTS 85 | GRK2 inh confirm inactive | Aptamer quench SP inactive
CC(=O)c1nn(-c2cccc(Br)c2)cc1C(=O)c1ccco1	none
Cc1cc2cc(CNC(=O)c3ccc(S(=O)(=O)N4CCCCC4)cc3)ccc2n1C	GRK2 aptamer HTS 66 | GRK2 inh confirm inactive | Aptamer quench SP inactive | GRK2 CP2 inactive | FAM quench SP inactive
Cc1cccc(S(=O)(=O)c2c(N)n(/N=C/c3ccccc3)c3nc4ccccc4nc23)c1	none
Cc1cnc(C(=O)OCC(=O)c2ccc(C)s2)cn1	GRK2 aptamer HTS 45 | GRK2 inh confirm inactive | Aptamer quench SP inactive
Cc1cc(NC(=O)CSc2nc3c(c(-c4cccnc4)c2C#N)CCC3)no1	GRK2 aptamer HTS 77 | GRK2 inh confirm inactive | Aptamer quench SP inactive
CCC(C)(C)n1nnnc1C(c1ccc2ncccc2c1)N1CCN(c2nc3ccccc3s2)CC1 (centres undefined)	none | GRK2 inh confirm inactive | Aptamer quench SP inactive
CC(=O)Nc1ccc(C(=O)CN2C(=O)NC3(CCCc4ccccc43)C2=O)c(F)c1 (centres undefined)	none | GRK2 inh confirm inactive | Aptamer quench SP inactive
O=C(Nc1cccnc1)c1c(O)c2cccc3c2n(c1=O)CC3	GRK2 aptamer HTS 65 | GRK2 inh confirm inactive | Aptamer quench SP inactive
Cc1ccc(-c2nnc(SCC(=O)N(C)C)nc2-c2ccc(C)cc2)cc1	none
Cc1noc(C)c1-c1ccc(C(=O)NCc2ccc(Cl)cc2)c2occc12	none (no result: B2AR ag, GRK2 aptamer HTS)
O=C(O)C1CC(c2cccc(Br)c2)=NO1 (centres undefined)	none | GRK2 CP2 inactive | FAM quench SP inactive
Cc1ccc(OCC(=O)OCC(=O)NC2CCCCCC2)cc1C	none (no result: B2AR ag, GRK2 aptamer HTS)
N#Cc1c(-c2ccccc2)cc(-c2ccccc2)[nH]c1=O	GRK2 aptamer HTS 60 | GRK2 CP2 inactive | FAM quench SP inactive
